Assay [1] relates to Canis familiaris. Briefly: Antiarrhythmic effect in coronary artery ligated dog model at a dose of 5 mg/kg, administered intravenously and value noted at 1 hr. The note with it: route intravenous. The format is functional, Canis lupus familiaris, Heart. The procedure, abridged: (§1)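 Coronary-ligated dogs with ventricular arrhythmias. Dosing was 5 mg/kg in 10–20 mL isotonic saline, given as an iv infusion over 5 min. Limb lead II ECG was monitored continuously for up to 6 h. Percent normal sinus beats was scored at control, end of dose, 20 min and 1 h. Values are mean ± SEM for three or more animals, mean ± SD for two.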

Assay [2] relates to Canis familiaris. Briefly: Antiarrhythmic effect in coronary artery ligated dogs model at a dose of 5 mg/kg, value noted at end dose. Type of assay: functional, Canis lupus familiaris, Heart. The procedure, abridged: as §1
Assay [3] is filed under the species Canis familiaris. Briefly: Compound was evaluated for the activity rating. Type of assay: functional, Canis lupus familiaris. In outline:
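In ligated dogs given 5 mg/kg iv over 5 min, group % normal beats was plotted at end of dose, 20 min and 1 h. The area under this curve minus the control area was divided by the same area for an ideal response (100% normal beats for the whole hour), then multiplied by 100.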

In assay [4] the test system is Canis familiaris. Briefly: Antiarrhythmic effect in coronary artery ligated dogs model at a dose of 5 mg/kg, administered intravenously and value noted at 20 min. Type of assay: functional, Canis lupus familiaris, Heart. The note with it: route intravenous. The procedure, abridged:
as §1

For assay [5], the species on record is Canis familiaris. Briefly: Compound was evaluated for the degree of tachycardia; 160-199. The format is functional, Canis lupus familiaris. The procedure, abridged:
(§2)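 Conscious normal dogs received 5 mg/kg iv over 5 min, with heart rate from limb lead II ECG. Tachycardia was graded as severe (≥200 beats/min), moderate (160–199), slight (<160 after a rise of ≥20) or none (change <20 beats/min).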

The species named for assay [6] is Canis familiaris. Briefly: Compound was evaluated for the duration of sustained effect; 0.5-2. The format is functional, Canis lupus familiaris. In outline:
(§3)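 Normal dogs received 5 mg/kg iv over 5 min, with heart rate tracked by continuous ECG. Dogs above 140 beats/min were followed until the rate fell to 140. The sustained effect was rated long (>2 h), moderate (0.5–2 h) or short (<0.5 h).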

The subject of assay [7] is Canis familiaris. Briefly: Compound was evaluated for the heart rate effect in normal dogs at a dose of 5 mg/kg, administered intravenously and value noted at 20 min. The format is functional, Canis lupus familiaris. The settings on record: route intravenous. The procedure, abridged: (§4)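 Conscious normal dogs, trained and sling-restrained, received the same iv dosing: 5 mg/kg infused over 5 min. Heart rate came from continuous limb lead II ECG at control, end of dose, 20 min and 1 h. Values are mean ± SD for two dogs.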

In assay [8] the test system is Canis familiaris. Briefly: Compound was evaluated for the heart rate effect in normal dogs at a dose of 5 mg/kg, administered intravenously and value noted at end dose. The format is functional, Canis lupus familiaris. The note with it: route intravenous. The procedure, abridged:
as §4

Assay [9] has as its system Canis familiaris. Briefly: Compound was evaluated for the heart rate effect in normal dogs at a dose of 5 mg/kg, administered intravenously and value noted at 1h. Type of assay: functional, Canis lupus familiaris. The note with it: route intravenous. The procedure, abridged: as §4
Assay [10] is filed under the species Canis familiaris. Briefly: Compound was evaluated for the duration of sustained effect. Type of assay: functional, Canis lupus familiaris. The procedure, abridged:
as §3

The species named for assay [11] is Canis familiaris. Briefly: Compound was evaluated for the degree of tachycardia. The format is functional, Canis lupus familiaris. In outline:
as §2

Where only a bound is given, the exact number is not on record here.

Consider `CC1CCCC(C)N1CCCC(O)(c1ccccn1)c1ccccn1.Cl` (centres undefined), for which the Normal beats in the assay with Canis familiaris [1] was found to be 32%; in the assay on Canis familiaris [2], 90%; in the assay on Canis familiaris [4] it was 68%. In the assay filed under Canis familiaris [3], this compound returned an Activity rating of 53.
As for `CC1CCCC(C)N1CCCC(O)(c1ccccc1)C1CCCCC1.Cl` (centres undefined), the Normal beats turned out to be 68% with Canis familiaris [1], 98% in the assay with Canis familiaris [2] and 65% in the assay on Canis familiaris [4]. The Heart rate in the assay filed under Canis familiaris [5] came to 160 beats min-1; with Canis familiaris [7] it was 152 beats min-1; in the assay on Canis familiaris [8], 176 beats min-1; in the assay on Canis familiaris [9] it was 121 beats min-1. Also, in the assay filed under Canis familiaris [3], the Activity rating amounted to 66. Besides, the Duration in the assay filed under Canis familiaris [6] is 0.5 h.
With `Cl.OC(CCCN1CCCCC1)(c1ccccc1)c1ccccn1` (centres undefined), the Normal beats was found to be 8% with Canis familiaris [1], 97% in the assay with Canis familiaris [2] and 21% in the assay with Canis familiaris [4]. Besides, the Activity rating in the assay listed under Canis familiaris [3] turned out to be 17.
The matching figures for `CCC1CCCCN1CCCC(O)(c1ccccc1)c1ccccc1.Cl` (centres undefined): 37%, 87%, 48% and 46.
For `CC1CCCC(C)N1CCC(O)(c1ccccc1)c1ccccc1.Cl` (centres undefined), the Normal beats with Canis familiaris [1] is 74%; with Canis familiaris [2], 97%; in the assay on Canis familiaris [4], 96%. Besides, in the assay listed under Canis familiaris [3], the Activity rating turned out to be 86. The Heart rate with Canis familiaris [7] amounted to 117 beats min-1; with Canis familiaris [8], 137 beats min-1; in the assay on Canis familiaris [9], 130 beats min-1.
Regarding `CC1CCCC(C)N1CCC(C(N)=O)(c1ccccc1)c1ccccc1.Cl` (centres undefined), the Normal beats is recorded as 83% with Canis familiaris [1], 64% in the assay on Canis familiaris [2] and 51% in the assay on Canis familiaris [4]. Besides, the Activity rating in the assay listed under Canis familiaris [3] came out at 39.
The matching figures for `CC1CCCC(C)N1CCC(CN)(c1ccccc1)c1ccccc1` (centres undefined): 39%, 100%, 61% and 50.
In the same order, the values of `CC1CCCC(C)N1CCCC(O)c1ccccc1.Cl` (centres undefined) are 10%, 99%, 45% and 35.
The matching figures for `CC1CCCC(C)N1CCC(C#N)(c1ccccc1)c1ccccc1.Cl` (centres undefined): 65%, 91%, 72% and 70.
For `CC(=O)NCC(CCCN1C(C)CCCC1C)(c1ccccc1)c1ccccc1.Cl` (centres undefined), the Normal beats came out at 53% in the assay with Canis familiaris [1], 95% in the assay with Canis familiaris [2] and 71% in the assay on Canis familiaris [4]. Besides, the Activity rating in the assay filed under Canis familiaris [3] turned out to be 62.
As to `CC1CCCC(C)N1CCCC(O)(c1ccccc1)c1ccccn1.Cl` (centres undefined) [PIRMENOL HYDROCHLORIDE], the results for the Normal beats with Canis familiaris [1], in the assay with Canis familiaris [2] and with Canis familiaris [4] were 59%, 94% and 80%, respectively. Moreover, the Heart rate was 160 beats min-1 in the assay listed under Canis familiaris [5], 172 beats min-1 in the assay on Canis familiaris [7], 194 beats min-1 with Canis familiaris [8] and 157 beats min-1 in the assay with Canis familiaris [9]. In the assay listed under Canis familiaris [3], this compound came in with an Activity rating of 71. The compound also returned a Duration in the assay listed under Canis familiaris [10] above 2 h.
In the case of `CC1CCCC(C)N1CCCC(C#N)(c1ccccc1)c1ccccn1` (centres undefined), the results for the Normal beats in the assay with Canis familiaris [1], with Canis familiaris [2] and in the assay with Canis familiaris [4] were 97%, 100% and 50%, respectively. This compound had an Activity rating in the assay listed under Canis familiaris [3] of 36. In the assay filed under Canis familiaris [10], this compound yielded a Duration below 0.5 h. The Heart rate in the assay on Canis familiaris [7] is given as 154 beats min-1; in the assay listed under Canis familiaris [11] it was below 160 beats min-1; with Canis familiaris [8] it was 154 beats min-1; with Canis familiaris [9], 131 beats min-1.
Regarding `CC1CCCC(C)N1CCCC(C(N)=O)(c1ccccc1)c1ccccc1.Cl` (centres undefined), the Normal beats came to 94% in the assay on Canis familiaris [1], 98% with Canis familiaris [2] and 90% in the assay on Canis familiaris [4]. The compound further yielded an Activity rating in the assay listed under Canis familiaris [3] of 91. The Duration in the assay filed under Canis familiaris [10] was above 2 h. In addition, the Heart rate is given as 223 beats min-1 in the assay on Canis familiaris [7], above 200 beats min-1 in the assay filed under Canis familiaris [11], 235 beats min-1 in the assay on Canis familiaris [8] and 215 beats min-1 in the assay with Canis familiaris [9].
Regarding `CC(=O)NCC(CCN1C(C)CCCC1C)(c1ccccc1)c1ccccc1` (centres undefined), the Normal beats in the assay on Canis familiaris [1] was found to be 49%; with Canis familiaris [2], 82%; in the assay with Canis familiaris [4] it was 62%. The same compound came in with an Activity rating in the assay listed under Canis familiaris [3] of 53. This compound also displayed a Duration in the assay listed under Canis familiaris [10] below 0.5 h. Moreover, the Heart rate in the assay on Canis familiaris [7] is 119 beats min-1; in the assay listed under Canis familiaris [11], below 160 beats min-1; with Canis familiaris [8], 141 beats min-1; with Canis familiaris [9], 103 beats min-1.
`CC1CCCC(C)N1CCCC(c1ccccc1)c1ccccn1.Cl` (centres undefined): the Normal beats in the assay on Canis familiaris [1] came to 67%; in the assay on Canis familiaris [2], 62%; in the assay with Canis familiaris [4], 37%. In addition, the Activity rating in the assay listed under Canis familiaris [3] stood at 47.
As to `CC1CCC(C)N1CCCC(O)(c1ccccc1)c1ccccc1.Cl` (centres undefined), the Normal beats in the assay with Canis familiaris [1] was determined as 35%; with Canis familiaris [2], 69%; in the assay with Canis familiaris [4], 39%. Besides, the Activity rating in the assay filed under Canis familiaris [3] was 29. In the assay listed under Canis familiaris [10], this compound showed a Duration above 2 h. Further, the Heart rate is 218 beats min-1 in the assay with Canis familiaris [7], above 200 beats min-1 in the assay filed under Canis familiaris [11], 243 beats min-1 in the assay with Canis familiaris [8] and 193 beats min-1 in the assay on Canis familiaris [9].
For `Cc1ccccc1C(O)(CCCN1C(C)CCCC1C)c1ccccc1.Cl` (centres undefined), the Normal beats in the assay with Canis familiaris [1] is listed as 61%; in the assay with Canis familiaris [2], 92%; with Canis familiaris [4], 61%. For the same compound, the Activity rating in the assay listed under Canis familiaris [3] is given as 60. Besides, the Duration in the assay listed under Canis familiaris [10] was above 2 h. The Heart rate in the assay with Canis familiaris [7] is 149 beats min-1; in the assay listed under Canis familiaris [11] it was below 160 beats min-1; with Canis familiaris [8] it was 155 beats min-1; in the assay on Canis familiaris [9], 151 beats min-1.
Take `CC1CCCC(C)N1CC(O)(c1ccccc1)c1ccccc1` (centres undefined): the Normal beats in the assay with Canis familiaris [1] came out at 16%; in the assay with Canis familiaris [2], 56%; in the assay on Canis familiaris [4], 16%. Further, the Activity rating in the assay filed under Canis familiaris [3] was 15. The values for the Heart rate with Canis familiaris [7], in the assay on Canis familiaris [8] and in the assay with Canis familiaris [9] were 92 beats min-1, 115 beats min-1 and 96 beats min-1, respectively.
Consider `CC1CCCC(C)N1CCCC(O)(c1ccccc1)c1ccccc1.Cl` (centres undefined), for which the Normal beats with Canis familiaris [1] was determined as 76%; in the assay with Canis familiaris [2], 96%; in the assay on Canis familiaris [4] it was 86%. For the same compound, the Heart rate in the assay filed under Canis familiaris [5] stood at 160 beats min-1; in the assay on Canis familiaris [7], 155 beats min-1; in the assay with Canis familiaris [8] it was 187 beats min-1; with Canis familiaris [9] it was 165 beats min-1. In addition, in the assay listed under Canis familiaris [3], the Activity rating is reported as 81.
As for `CC1CCCC(C)N1CCCCC(O)(c1ccccc1)c1ccccc1` (centres undefined), the values for the Normal beats in the assay with Canis familiaris [1], in the assay on Canis familiaris [2] and in the assay with Canis familiaris [4] were 51%, 99% and 84%, respectively. The same compound came in with an Activity rating in the assay listed under Canis familiaris [3] of 72. For the same compound, the Duration in the assay listed under Canis familiaris [6] stood at 0.5 h. The results for the Heart rate in the assay on Canis familiaris [7], with Canis familiaris [8] and with Canis familiaris [9] were 139 beats min-1, 137 beats min-1 and 140 beats min-1, respectively.
As to `Cl.OC(CCCN1CCCCC1)(c1ccccc1)c1ccccc1` [DIPHENIDOL HYDROCHLORIDE], the Normal beats is listed as 34% in the assay on Canis familiaris [1], 90% with Canis familiaris [2] and 54% in the assay on Canis familiaris [4]. The Heart rate in the assay listed under Canis familiaris [5] amounted to 160 beats min-1; in the assay with Canis familiaris [7], 155 beats min-1; in the assay with Canis familiaris [8], 200 beats min-1; in the assay with Canis familiaris [9], 142 beats min-1. In the assay listed under Canis familiaris [3], this compound registered an Activity rating of 39. For the same compound, the Duration in the assay filed under Canis familiaris [10] is above 2 h.
On to `CC1CCCC(C)N1CCCC(O)(c1ccccc1)c1cccnc1.Cl` (centres undefined), for which the figures for the Normal beats with Canis familiaris [1], in the assay with Canis familiaris [2] and in the assay on Canis familiaris [4] were 6%, 43% and 16%, respectively. In the assay filed under Canis familiaris [3], this compound registered an Activity rating of 13.
The matching figures for `CC(C)N(CCC(C(N)=O)(c1ccccc1)c1ccccn1)C(C)C` (centres undefined) [DISOPYRAMIDE]: 16%, 89%, 60% and 49.
As to `CC1CCCC(C)N1CCCC(O)(c1ccccc1)c1ccncc1` (centres undefined), the Normal beats in the assay on Canis familiaris [1] is given as 7%; with Canis familiaris [2], 51%; in the assay on Canis familiaris [4], 11%. This compound also showed an Activity rating in the assay filed under Canis familiaris [3] of 13.
In the same order, the values of `CC1CCC(C)N1CCCCC(O)(c1ccccc1)c1ccccn1` (centres undefined) are 43%, 88%, 52% and 42.

The record behind these values is ChEMBL document CHEMBL1125713, “Synthesis and antiarrhythmic activity of cis-2,6-dimethyl-alpha,alpha-diaryl-1-piperidinebutanols” (1991).
